From PubChem
KCNQ1 act: potentiators or activators of KCNQ1 channel, primary screen, cell-based, thallium flux, high-throughput; Potassium voltage-gated channel subfamily KQT member 1 (Homo sapiens), P51787; CHO-K1 KCNQ1, thallium flux FluxOR fluorescence; active compounds read high; B-score at 10 µM; 310,000 compounds, 0.35% hits; AID 2648, 2010;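 active = fluorescence ratio B-score, a plate-corrected score, at least three library SD, with initial intensity B-score within 5 SD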
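Schedule – 37 °C overnight plating, 90-min dark dye load, 20-min compound pretreatment · System – stable KCNQ1 CHO-K1 line · Probe or stimulus – thallium- and potassium-containing depolarizing buffer · Measured by – kinetic FluxOR fluorescence, 10 s baseline plus 110 s post-stimulus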
KCNK3 block: human KCNK3 channel inhibitors, primary screen, CHO cells, FluxOR thallium flux, B-score; B-score at 10 µM; 340,000 compounds, 0.84% hits; Potassium channel subfamily K member 3 (Homo sapiens), O14649; AID 602410, 2012; FluxOR fluorescence; active compounds read low;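 active = B-score under library mean minus 4 SD, starting fluorescence ratio at most library mean plus 5 SD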;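 also: more negative B-score means stronger inhibition of thallium flux through KCNK3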
hERG protect: hERG rescue from dofetilide block, primary screen, cell-based, CHO-hERG, FluxOR thallium flux, dofetilide IC70 | Voltage-gated inwardly rectifying potassium channel KCNH2 (Homo sapiens), Q12809 | dofetilide IC70 present | activation (rescue from dofetilide block), less the hit threshold, % at 10 µM | 310,000 compounds, 0.51% hits | AID 1511, 2009;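 active = activation above the mean of controls blocked by dofetilide plus 5 SD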;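 also: thallium influx through hERG after potassium depolarization seen as dye fluorescence rise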
KCNK9 inh: KCNK9 potassium channel inhibitors, primary screen, HEK293 cells, thallium flux; 310,000 compounds, 1.2% hits; FluxOR thallium flux fluorescence; active compounds read low; B-score at 10 µM; Potassium channel subfamily K member 9 (Homo sapiens), Q9NPC2;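 active = ratio B-score over 3 SD below the library mean, with starting fluorescence within 5 SD of its mean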;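 also: negative B-score means less thallium flux so channel inhibition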
Kir21 inh: inhibitors of mouse Kir2.1 inward-rectifier potassium channel. Inward rectifier potassium channel 2 (Mus musculus), P35561. HEK293-Kir2.1, FluxOR thallium flux fluorescence; active compounds read low. B-score at 10 µM. 310,000 compounds, 0.85% hits;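 active = fluorescence ratio B-score at or below minus 3 SD of library scores, with starting-brightness B-score within 2 SD, cut at about -4.2 in these data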;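 also: channel flux triggered by added potassium and thallium sulfate stimulus; B-score of peak minus minimum fluorescence over baseline after thallium stimulus; more negative B-score means stronger Kir2.1 block with less thallium influx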
Target sequence (P35561 whole entry, looked up): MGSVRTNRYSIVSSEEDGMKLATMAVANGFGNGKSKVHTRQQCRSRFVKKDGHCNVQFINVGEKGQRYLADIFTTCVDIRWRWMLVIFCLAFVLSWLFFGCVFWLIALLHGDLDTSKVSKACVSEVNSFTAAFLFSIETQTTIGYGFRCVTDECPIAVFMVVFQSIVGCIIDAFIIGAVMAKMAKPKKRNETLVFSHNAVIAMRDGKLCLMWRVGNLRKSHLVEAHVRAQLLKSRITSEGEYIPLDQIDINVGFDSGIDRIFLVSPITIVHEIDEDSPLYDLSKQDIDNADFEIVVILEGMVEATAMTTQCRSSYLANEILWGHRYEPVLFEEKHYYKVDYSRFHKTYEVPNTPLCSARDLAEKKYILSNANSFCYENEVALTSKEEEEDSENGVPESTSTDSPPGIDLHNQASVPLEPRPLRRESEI
KCNQ1 block: inhibitors of human KCNQ1 channel, primary screen, cell-based, thallium flux, high-throughput; Potassium voltage-gated channel subfamily KQT member 1 (Homo sapiens), P51787; CHO-K1 KCNQ1, FluxOR thallium flux fluorescence; active compounds read high; B-score at 10 µM; 310,000 compounds, 1.3% hits; AID 2642, 2010;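 active = compounds whose thallium flux B-score, printed positive for inhibition, exceeds three library SD while starting fluorescence stays within three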;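 also: channel opened by potassium depolarization with thallium stimulus after 20 min compound exposure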
KCNK9 block conf: KCNK9 potassium channel inhibitors, confirmation, HEK293 cells, thallium flux, duplicate | shares compounds with KCNK9 inh | FluxOR thallium flux fluorescence | inhibition, % at 10 µM | 4,900 compounds, 43% hits | AID 492992, 2010;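 active = thallium signal inhibited by more than 5 SD of the compound-free buffer control wells, on both duplicate plates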
Kir21 sel: mouse Kir2.1 channel inhibition, confirmation, selectivity assay for KCNK9 modulator project, cell-based, HEK293, thallium flux; shares compounds with KCNK9 inh; Kir2.1 cells, FluxOR thallium flux fluorescence; 4,900 compounds, 4% hits; inhibition, % at 10 µM;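 active = thallium signal drop more than 5 SD beyond the mean of the no-compound control wells, seen in both duplicate plates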;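 also: signal is fluorescence rise after thallium addition divided by baseline fluorescence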
HEK293 Tl ctr: thallium flux in non-induced HEK293 cells, confirmation, counter-screen for KCNK9 inhibitor project, cell-based, second counter screen, non-induced KCNK9-HEK293; shares compounds with KCNK9 inh; FluxOR thallium flux; inhibition, % at 10 µM; 4,900 compounds, 40% hits; AID 492997, 2010;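 active = thallium signal drop beyond 5 SD of the untreated control mean, on both duplicate plates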
Each line names hits and unclear results; the compound was inactive in the other large screens (follow-up assays come after a bar, where shown). An excerpt weighted towards active compounds, which were near 3.7% of everything screened.

N#C/C(N=Nc1ccccc1O)=N\Nc1ccccc1O	KCNK9 inh -8.7, KCNQ1 block 6 | KCNK9 block conf 30% | Kir21 sel 30% | HEK293 Tl ctr inactive
COC(=O)CN1C(c2cccc(Cl)c2)=Nc2ccc(Cl)cc2C1c1ccccc1 (stereo not drawn)	KCNK9 inh -16 | KCNK9 block conf 58% | Kir21 sel inactive | HEK293 Tl ctr 47%
Cc1ccc(C(=O)OCC(=O)Nc2ccccc2)cc1S(=O)(=O)N1CCCCC1	none (no result: KCNQ1 act, hERG protect, KCNK9 inh, Kir21 inh, KCNQ1 block)
COC(=O)C1=C(N)OC2=C(C(=O)CC(C)(C)C2)C1c1cc2c(cc1Cl)OCO2 (stereo not drawn)	none
O=C(O)c1ccc(-n2c(-c3ccc(Br)cc3)n[nH]c2=S)cc1	none
O=[N+]([O-])/C(C(Cl)=C(Cl)Cl)=C(\Sc1ccccc1)N1CCCCC1	none
COc1ccc(CN2C(=O)[C@H]3Cc4c([nH]c5ccccc45)C(C)(C)N3C2=O)cc1	none | KCNK9 block conf inactive | Kir21 sel inactive | HEK293 Tl ctr inactive
Cc1noc(C)c1COC(=O)c1ccccc1NC(=O)Cc1ccccc1	none
Cc1ccc(S(=O)(=O)Oc2ccccc2/C=N/Nc2ccc(C(=O)O)cc2)cc1	none
CCOC(=O)c1c(C)[nH]c(C(=O)COC(=O)C2CC2)c1C	none (no result: KCNQ1 act, hERG protect, KCNK9 inh, Kir21 inh, KCNQ1 block)
COc1cc(-c2nc(-c3ccccc3)c(-c3cccs3)[nH]2)cc(OC)c1O	KCNK9 inh -10 | KCNK9 block conf 51% | Kir21 sel inactive | HEK293 Tl ctr inactive
Cc1ccc2cc(CN(Cc3ccc(F)cc3)Cc3nnnn3C3CCCC3)c(=O)[nH]c2c1	none
O=C(c1ccccc1)c1ccc(OCCCCN2CCCCC2)cc1	none
O=C(CC12CC3CC(CC(C3)C1)C2)NCC(=O)OCc1cc(=O)oc2ccc3ccccc3c12	KCNK9 inh -15 | KCNK9 block conf 62% | Kir21 sel inactive | HEK293 Tl ctr inactive
Cc1cccc(OCc2cc(-c3ccccc3)no2)c1C	none
CCc1nc(N2CCC(C)CC2)c2oc3ccccc3c2n1	KCNK9 inh -14 | KCNK9 block conf 46% | Kir21 sel inactive | HEK293 Tl ctr 36%
CCOC(=O)c1[nH]c2ccc(Cl)cc2c1-c1ccccc1	none
Fc1cccc(Cl)c1Cc1noc(/C=C/c2ccccc2)n1	none | KCNK9 block conf inactive | Kir21 sel inactive | HEK293 Tl ctr inactive
COc1ccc(-c2noc(C3CCCN(S(=O)(=O)c4cccc(Cl)c4C)C3)n2)cc1OC (stereo not drawn)	KCNK9 inh -12 | KCNK9 block conf 34% | Kir21 sel inactive | HEK293 Tl ctr inactive
Cc1ccc(OC(=O)c2ccc3nc(C)sc3c2)cc1	none (no result: KCNK3 block)
CCC1=NN2C(=N)/C(=C/c3ccc(OS(=O)(=O)c4ccccc4)cc3)C(=O)N=C2S1	none | KCNK9 block conf inactive | Kir21 sel inactive | HEK293 Tl ctr inactive
Cc1ccc(NC(=O)c2ccccc2OCc2c(C)noc2C)cc1S(=O)(=O)N(C)C	none (no result: KCNQ1 act, hERG protect, KCNK9 inh, Kir21 inh, KCNQ1 block)
OC[C@@H]1[C@@H](c2ccc(Cl)cc2)C(c2ccc(F)cc2)=NN1c1ccccc1	none (no result: KCNQ1 act, hERG protect, KCNK9 inh, Kir21 inh, KCNQ1 block)
N#Cc1ccc(NC(=O)COc2ccc(-n3cnnn3)cc2)cc1	none (no result: KCNQ1 act, hERG protect, KCNK9 inh, Kir21 inh, KCNQ1 block)
